Measured values: ChEMBL document CHEMBL1124062, “Structure-affinity relationships of arylquinolizines at alpha-adrenoceptors” (J Med Chem, 1988)

Legend:
[1] = Partition coefficient (logD) (octanol/phosphate buffer); type: physicochemical
In short: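 Shake-flask partition between octanol and pH 7.4 phosphate buffer of ionic strength 0.1 as the aqueous phase. Compound level in each phase read by UV absorption.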

[2] = molecular target: T1, Alpha-1A adrenergic receptor (Bos taurus, UniProt P18130); assay: Affinity to alpha-1 adrenergic receptor by the displacement of [3H]-prazosin from calf cerebral cortex membranes; type: tissue-based
T1 sequence (P18130 whole entry): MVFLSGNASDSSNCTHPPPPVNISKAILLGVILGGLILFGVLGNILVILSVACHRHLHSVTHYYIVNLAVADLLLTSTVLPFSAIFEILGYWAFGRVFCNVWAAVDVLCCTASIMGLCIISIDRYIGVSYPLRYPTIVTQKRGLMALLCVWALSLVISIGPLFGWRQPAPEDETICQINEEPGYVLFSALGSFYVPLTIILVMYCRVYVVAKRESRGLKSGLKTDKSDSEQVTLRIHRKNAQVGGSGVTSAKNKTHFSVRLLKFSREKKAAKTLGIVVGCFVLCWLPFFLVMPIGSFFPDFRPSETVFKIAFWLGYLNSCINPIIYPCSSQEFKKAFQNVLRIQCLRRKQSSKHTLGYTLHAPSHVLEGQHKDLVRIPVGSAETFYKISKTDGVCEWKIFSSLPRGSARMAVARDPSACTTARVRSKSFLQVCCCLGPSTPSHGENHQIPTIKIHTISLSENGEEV
In short: (§1)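 Membranes from calf cerebral cortex as the receptor source. Alpha1 sites labelled with [3H]prazosin and alpha2 sites with [3H]clonidine. Affinity measured as displacement of each radioligand.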

[3] = molecular target: T2, Alpha-2A adrenergic receptor (Bos taurus, UniProt Q28838); assay: Affinity to alpha-2 adrenergic receptor by the displacement of [3H]clonidine from calf cerebral cortex membranes; type: tissue-based; in short: as §1
T2 sequence (Q28838 whole entry): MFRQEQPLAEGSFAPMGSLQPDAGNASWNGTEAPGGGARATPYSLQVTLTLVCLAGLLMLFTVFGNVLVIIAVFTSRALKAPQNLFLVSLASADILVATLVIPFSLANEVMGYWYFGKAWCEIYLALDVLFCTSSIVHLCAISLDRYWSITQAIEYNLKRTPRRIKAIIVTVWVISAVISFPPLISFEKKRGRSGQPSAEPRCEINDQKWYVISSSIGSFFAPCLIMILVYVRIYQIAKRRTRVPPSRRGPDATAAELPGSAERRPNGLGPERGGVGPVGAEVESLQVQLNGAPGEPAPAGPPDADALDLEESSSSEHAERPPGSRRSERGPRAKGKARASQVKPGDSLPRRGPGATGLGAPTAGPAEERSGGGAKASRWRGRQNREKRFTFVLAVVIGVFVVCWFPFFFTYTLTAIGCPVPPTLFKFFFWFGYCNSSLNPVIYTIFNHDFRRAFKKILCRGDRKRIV

[4] = molecular target: T1, Alpha-1A adrenergic receptor; assay: Compound was evaluated for log 1/Ki at alpha-1 adrenergic receptor; conditions: read-out: Log 1/Ki (converted); in short: as §1
[5] = Selectivity expressed as the ratio of Ki of [3H]prazosin to Ki of [3H]-clonidine
[6] = molecular target: T2, Alpha-2A adrenergic receptor; assay: Compound was evaluated for log 1/Ki at alpha-2 adrenergic receptor; conditions: read-out: Log 1/Ki (converted); in short: as §1

## c1[nH]nc2c1CCN1CCCCC21 (stereo not drawn)
[1]
  logD: 0.16
[2]
  Ki: 24000 nM
[3]
  Ki: 9600 nM
[4]
  Ki: 24000 nM
[5]
  Selectivity: 2.5
[6]
  Ki: 9550 nM

## c1ccc2c3c(sc2c1)C1CCCCN1CC3 (stereo not drawn)
[1]
  logD: 2.09
[2]
  Ki: 16.1 nM
[3]
  Ki: 4.3 nM
[4]
  Ki: 16.2 nM
[5]
  Selectivity: 3.7
[6]
  Ki: 4.27 nM

## c1cnc2c(c1)CCN1CCCCC21 (stereo not drawn)
[1]
  logD: 0.39
[2]
  Ki: 3250 nM
[3]
  Ki: 2000 nM
[4]
  Ki: 3240 nM
[5]
  Selectivity: 1.6
[6]
  Ki: 2000 nM

## c1cnc2[nH]c3c(c2c1)CCN1CCCCC31 (stereo not drawn)
[1]
  logD: 0.16
[2]
  Ki: 540 nM
[3]
  Ki: 660 nM
[4]
  Ki: 537 nM
[5]
  Selectivity: 0.8
[6]
  Ki: 661 nM

## c1ccc2c3c([nH]c2c1)C1CCCCN1CC3 (stereo not drawn)
[1]
  logD: 1.83

## Nc1nc2c(s1)CCN1CCCCC21 (stereo not drawn)
[1]
  logD: 0.39
[2]
  Ki: 2800 nM
[3]
  Ki: 350 nM
[4]
  Ki: 2820 nM
[5]
  Selectivity: 8
[6]
  Ki: 347 nM

## c1cc2c(s1)C1CCCCN1CC2 (stereo not drawn)
[1]
  logD: 1.51
[2]
  Ki: 1100 nM
[3]
  Ki: 195 nM
[4]
  Ki: 1100 nM
[5]
  Selectivity: 5.6
[6]
  Ki: 195 nM

## c1ccc2c3c(oc2c1)C1CCCCN1CC3 (stereo not drawn)
[1]
  logD: 1.8
[2]
  Ki: 110 nM
[3]
  Ki: 16.2 nM
[4]
  Ki: 110 nM
[5]
  Selectivity: 6.8
[6]
  Ki: 16.2 nM
